Test results published in ChEMBL document CHEMBL4765236, “Insights into the Antimicrobial Activity and Cytotoxicity of Engineered α-Helical Peptide Amphiphiles” (J Med Chem, 2016).
Activity calls are given as the source filed them. The calls are words filed in the database; no cut-off is given here.

Legend:
Escherichia coli [1] = assay: Antibacterial activity against Escherichia coli ATCC 25922 assessed as bacterial growth inhibition incubated for 18 to 24 hrs by microtiter broth dilution method; assay type: functional; conditions: time 18-24 hrs
Procedure, shortened: (§1)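 Log-phase cells (grown overnight at 37 °C, subcultured in MHB) diluted to 10^5 CFU/mL in MHB and mixed 1:1 with serial peptide dilutions prepared in 0.01% acetic acid/0.2% BSA. Incubated 37 °C for 18-24 h. MIC is the lowest concentration giving no growth by OD492. Reported as the average of 3-5 independent experiments.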

Escherichia coli [2] = assay: Antibacterial activity against Escherichia coli O157:H7 CICC 21530 assessed as bacterial growth inhibition incubated for 18 to 24 hrs in presence of 2 mM CaCl2 by microtiter broth dilution method (reference value: 0.85 to > 71.5 uM); assay type: functional; conditions: time 18-24 hrs
Salmonella paratyphi = assay: Antibacterial activity against Salmonella paratyphi A CICC 20501 assessed as bacterial growth inhibition incubated for 18 to 24 hrs by microtiter broth dilution method; assay type: functional, Salmonella enterica subsp. enterica serovar Paratyphi A; conditions: Salmonella enterica, time 18-24 hrs
Procedure, shortened: (§2)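 Log-phase bacteria grown at 37 °C in MHB, diluted to 10^5 CFU/mL, mixed 1:1 with serial peptide dilutions (peptide diluted in 0.01% acetic acid, 0.2% BSA); 37 °C for 18-24 h. MIC read by OD492 as lowest concentration giving no growth; mean of 3-5 independent experiments.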

RAW264.7 [3] = assay: Antiinflammatory activity against mouse RAW264.7 cells assessed as inhibition of LPS-induced nitric oxide production measured after 24 hrs by Griess reagent based ELISA; assay type: functional, cell-based; conditions: dose 0.5-64 µM
Procedure, shortened: (§3)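 RAW264.7 cells plated at 1-2 × 10^5 cells/mL and stimulated with 500 ng/mL LPS with or without peptide (0.5-64 µM) for 24 h at 37 °C. Controls were untreated cells and LPS alone. TNF-α in the supernatant measured by ELISA. NO measured by Griess reagent (1% sulfanilamide, 0.1% naphthylethylenediamine, 5% phosphoric acid).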

[4] = tested on: Salmonella enterica subsp. enterica serovar Paratyphi B; assay: Antibacterial activity against Salmonella paratyphi B CICC 21495 assessed as bacterial growth inhibition incubated for 18 to 24 hrs by microtiter broth dilution method; assay type: functional; conditions: time 18-24 hrs; procedure, shortened: as §2
Erythrocyte = assay: Hemolytic activity against human red blood cells assessed as hemoglobin release at 64 uM measured after 1 hr by microplate reader analysis; assay type: ADME, cell-based
Procedure, shortened: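 Fresh heparinized human RBCs washed three times in 10 mM PBS pH 7.4 and resuspended to about 1% (v/v) (5.4 × 10^8 cells/mL). Mixed 1:1 with peptide in PBS for 1 h at 37 °C, then centrifuged. Supernatant hemoglobin read at A540. PBS set as 0% and 0.1% Triton X-100 as 100% hemolysis. MHC is the concentration causing 10% hemolysis.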

Listeria monocytogenes = assay: Antibacterial activity against Listeria monocytogenes CICC 21633 assessed as bacterial growth inhibition incubated for 18 to 24 hrs by microtiter broth dilution method; assay type: functional; conditions: time 18-24 hrs; procedure, shortened: as §1
Staphylococcus aureus [5] = assay: Antibacterial activity against methicillin resistant Staphylococcus aureus ATCC 43300 assessed as bacterial growth inhibition incubated for 18 to 24 hrs by microtiter broth dilution method; assay type: functional; conditions: time 18-24 hrs; procedure, shortened: as §2
Cell membrane = assay: Induction of inner membrane permeabilization in Escherichia coli O157:H7 CICC 21530 assessed as cytoplasmic beta-galactosidase release at 1 times MIC using ONPG as substrate by […]; assay type: subcellular
Staphylococcus aureus [6] = assay: Antibacterial activity against Staphylococcus aureus ATCC 29213 assessed as bacterial growth inhibition incubated for 18 to 24 hrs in presence of […] by microtiter broth dilution method (reference value: 0.43 to > 71.5 uM); assay type: functional; conditions: time 18-24 hrs
Escherichia coli [7] = assay: Antibacterial activity against Escherichia coli ATCC 35150 assessed as bacterial growth inhibition incubated for 18 to 24 hrs by microtiter broth dilution method; assay type: functional; conditions: time 18-24 hrs; procedure, shortened: as §1
Staphylococcus aureus [8] = assay: Antibacterial activity against Staphylococcus aureus ATCC 29213 assessed as bacterial growth inhibition incubated for 18 to 24 hrs in presence of 6 mM NH4Cl by microtiter broth dilution method (reference value: 0.43 to > 71.5 uM); assay type: functional; conditions: time 18-24 hrs
Vibrio parahaemolyticus = assay: Antibacterial activity against Vibrio parahaemolyticus CICC 21617 assessed as bacterial growth inhibition incubated for 18 to 24 hrs by broth dilution method; assay type: functional; conditions: time 18-24 hrs; procedure, shortened: as §1
Escherichia coli [9] = assay: Antibacterial activity against Escherichia coli O157:H7 CICC 21530 assessed as bacterial growth inhibition incubated for 18 to 24 hrs in presence of 150 mM NaCl by microtiter broth dilution method (reference value: 0.85 to > 71.5 uM); assay type: functional; conditions: time 18-24 hrs
Escherichia coli [10] = assay: Antibacterial activity against Escherichia coli O157:H7 CICC 21530 assessed as bacterial growth inhibition incubated for 18 to 24 hrs in presence of 6 mM NH4Cl by microtiter broth dilution method (reference value: 0.85 to > 71.5 uM); assay type: functional; conditions: time 18-24 hrs
Micrococcus luteus = assay: Antibacterial activity against Micrococcus luteus CMCC 28001 assessed as bacterial growth inhibition incubated for 18 to 24 hrs by microtiter broth dilution method; assay type: functional; conditions: time 18-24 hrs; procedure, shortened: as §1
Bacillus cereus = assay: Antibacterial activity against Bacillus cereus CMCC 63301 assessed as bacterial growth inhibition incubated for 18 to 24 hrs by microtiter broth dilution method; assay type: functional; conditions: time 18-24 hrs; procedure, shortened: as §1
Escherichia coli [11] = assay: Antibacterial activity against Escherichia coli O157:H7 CICC 21530 assessed as bacterial growth inhibition incubated for 18 to 24 hrs in presence of 4 mM FeCl3 by microtiter broth dilution method (reference value: 0.85 to > 71.5 uM); assay type: functional; conditions: time 18-24 hrs
RAW264.7 [12] = assay: Antiinflammatory activity against mouse RAW264.7 cells assessed as inhibition of LPS-induced TNF-alpha production at 0.5 to 64 uM measured after 24 hrs by […] ELISA; assay type: functional, cell-based; conditions: dose 0.5-64 µM; procedure, shortened: as §3
Staphylococcus aureus [13] = assay: Antibacterial activity against Staphylococcus aureus ATCC 29213 assessed as bacterial growth inhibition incubated for 18 to 24 hrs in presence of 2 mM CaCl2 by microtiter broth dilution method (reference value: 0.43 to > 71.5 uM); assay type: functional; conditions: time 18-24 hrs
Staphylococcus aureus [14] = assay: Bactericidal activity against Staphylococcus aureus ATCC 29213 assessed as bacterial killing at 1 times MIC by time kill assay; assay type: functional, organism-based; conditions: time 1085.0 min, TDE = time-dependent effect
Procedure, shortened: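 Log-phase S. aureus 29213 exposed to peptide at 1 × MIC in 10 mM PBS pH 7.4 at 37 °C for 0-90 min. Aliquots taken at fixed intervals, diluted and plated on nutrient agar, and colonies counted after 18 h at 37 °C. Average of three independent assays.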

HepG2 = assay: Induction of cell cycle arrest in human HepG2 cells assessed as accumulation at sub-G1 phase at 32 uM incubated for 24 hrs by annexin-V/FITC staining-based FACS flow cytometry analysis (reference value: 0.07%); assay type: functional
Staphylococcus aureus [15] = assay: Induction of morphological changes in Staphylococcus aureus ATCC 29213 assessed as membrane creeping at 1 times MIC after 60 mins by SEM analysis; assay type: functional, organism-based
Procedure, shortened: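 S. aureus grown to exponential phase in MHB at 37 °C with shaking at 220 rpm. Cells washed twice in PBS, resuspended to OD600 0.2, then exposed to peptide at 1× MIC for 60 min at 37 °C; untreated cells served as control. Cells were pelleted, PBS-washed, fixed overnight in 2.5% glutaraldehyde at 4 °C, dehydrated through graded ethanol then tert-butanol, and imaged by SEM.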

Substance | MIC (Escherichia coli [1]) | MIC (Escherichia coli [2]) | MIC (Salmonella paratyphi) | Activity (RAW264.7 [3]) | MIC [4] | Activity (Erythrocyte) | MIC (Listeria monocytogenes) | MIC (Staphylococcus aureus [5]) | Activity (Cell membrane) | MIC (Staphylococcus aureus [6]) | MIC (Escherichia coli [7]) | MIC (Staphylococcus aureus [8]) | MIC (Vibrio parahaemolyticus) | MIC (Escherichia coli [9]) | MIC (Escherichia coli [10]) | MIC (Micrococcus luteus) | MIC (Bacillus cereus) | MIC (Escherichia coli [11]) | Activity (RAW264.7 [12]) | MIC (Staphylococcus aureus [13]) | also measured
H-WGRAFRRGVRRLARGGRR-NH2 | 14.7 µM | 7.33 µM | 7.33 µM | Dose-dependent effect | 3.67 µM | Non-Toxic | 7.33 µM | 14.7 µM | inactive | > 58.6 µM | 29.3 µM | 7.33 µM | 29.3 µM | 14.7 µM | 3.67 µM | 7.33 µM | 14.7 µM | > 58.6 µM | Active | 7.33 µM | Activity (Staphylococcus aureus [14]): Tde
H-WGEAFSAGVHRLANGGNG-NH2 | > 71.2 µM | > 71.2 µM | > 71.2 µM | Dose-dependent effect | > 71.2 µM | Non-Toxic | > 71.2 µM | > 71.2 µM | inactive | > 71.2 µM | > 71.2 µM | > 71.2 µM | > 71.2 µM | > 71.2 µM | > 71.2 µM | > 71.2 µM | > 71.2 µM | > 71.2 µM | Active | > 71.2 µM | Activity (HepG2): 1.06%; Activity (Staphylococcus aureus [15]): Active; Activity (Staphylococcus aureus [14]): Tde
H-WGRAFSAGVHRLARGGRG-NH2 | > 67 µM | > 67 µM | 33.5 µM | Dose-dependent effect | > 67 µM | Non-Toxic | 67 µM | > 67 µM | inactive | > 67 µM | > 67 µM | > 67 µM | > 67 µM | > 67 µM | 8.35 µM | > 67 µM | > 67 µM | > 67 µM | Active | > 67 µM | Activity (Staphylococcus aureus [14]): Tde
H-WGRAFRRLVRRLARGLRR-NH2 | 27.9 µM | 13.9 µM | 3.49 µM | Dose-dependent effect | 6.97 µM | Non-Toxic | 1.74 µM | 6.97 µM | inactive | > 55.8 µM | 13.9 µM | 1.74 µM | 13.9 µM | 13.9 µM | 3.49 µM | 27.9 µM | 55.8 µM | > 55.8 µM | Active | 3.49 µM | Activity (Staphylococcus aureus [14]): Tde
H-WLRAFRRLVRRLARLLRR-NH2 | 13.3 µM | > 53.2 µM | 6.65 µM | Dose-dependent effect | 3.32 µM | Non-Toxic | 3.32 µM | 3.32 µM | inactive | > 53.2 µM | 26.6 µM | 1.66 µM | 6.65 µM | > 53.2 µM | > 53.2 µM | 13.3 µM | 53.2 µM | > 53.2 µM | Active | 13.3 µM | Activity (Staphylococcus aureus [14]): Tde
H-WGRAFSAGVHRLANGGNG-NH2 | > 70.1 µM | > 70.1 µM | > 70.1 µM | Dose-dependent effect | > 70.1 µM | Non-Toxic | > 70.1 µM | > 70.1 µM | inactive | > 70.1 µM | > 70.1 µM | > 70.1 µM | > 70.1 µM | > 70.1 µM | > 70.1 µM | > 70.1 µM | > 70.1 µM | > 70.1 µM | Active | > 70.1 µM | Activity (Staphylococcus aureus [14]): Tde
H-WGRAFSRGVRRLARGGRG-NH2 | 31.8 µM | 15.9 µM | 15.9 µM | Dose-dependent effect | 15.9 µM | Non-Toxic | 31.8 µM | > 63.5 µM | inactive | > 63.5 µM | 31.8 µM | > 63.5 µM | > 63.5 µM | 15.9 µM | 7.94 µM | > 63.5 µM | > 63.5 µM | > 63.5 µM | Active | > 63.5 µM | Activity (Staphylococcus aureus [14]): Tde
H-WLRAFRRLVRRLARGLRR-NH2 | 1.7 µM | 3.4 µM | 0.43 µM | Dose-dependent effect | 0.85 µM | Non-Toxic | 0.21 µM | 0.85 µM | Active | 55 µM | 1.7 µM | 0.43 µM | 1.7 µM | 3.4 µM | 0.85 µM | 0.43 µM | 0.85 µM | 6.81 µM | Active | 0.43 µM | Activity (HepG2): 24.8%; Activity (Staphylococcus aureus [15]): Active; Activity (Staphylococcus aureus [14]): Tde
